From ChEMBL document CHEMBL4376872, “Scaffold Hopping of Natural Product Evodiamine: Discovery of a Novel Antitumor Scaffold with Excellent Potency against Colon Cancer” (J Med Chem, 2020) come the findings set out here.

Assay [1] concerns K562. As to the kind of experiment: Antiproliferative activity against human K562 cells assessed as reduction in cell viability incubated for 72 hrs by CCK8 assay. The class given is functional, cell-based. To be noted: K562, 72 h.
Assay [2] deals with BEL-7404 tumor cell line. As to the kind of experiment: Antiproliferative activity against human Bel7404 cells assessed as reduction in cell viability incubated for 72 hrs by CCK8 assay. The class given is functional, cell-based. To be noted: BEL-7404, 72 h.
Assay [3] deals with Tubulin (Sus scrofa) (UniProt P02554+P02550). As to the kind of experiment: (§1) Inhibition of porcine brain tubulin polymerization measured at 1 min interval over 20 mins by absorbance based assay.
The target in assay [4] is Tubulin (Sus scrofa, UniProt P02554+P02550). Described as §1.
Assay [5] deals with HCT-116. Kind of assay: Induction of apoptosis in human HCT116 cells at 0.04 uM incubated for 24 hrs by annexin V-FITC and propidium iodide staining based flow cytometry (reference value: 0.86 %). The class given is functional.
Assay [6] deals with HCT-116. Kind of assay: Cell cycle arrest in human HCT116 cells assessed as accumulation in G1 phase at 4 nM incubated for 24 hrs by propidium iodide staining based flow cytometry (reference value: 45.18 %). The class given is functional.
The subject of assay [7] is HCT-116. As to the kind of experiment: Cell cycle arrest in human HCT116 cells assessed as accumulation in G1 phase at 36 nM incubated for 24 hrs by propidium iodide staining based flow cytometry (reference value: 45.18 %). The class given is functional.
Assay [8] concerns HCT-116. As to the kind of experiment: Cell cycle arrest in human HCT116 cells assessed as accumulation in S phase at 36 nM incubated for 24 hrs by propidium iodide staining based flow cytometry (reference value: 42.31 %). The class given is functional.
In assay [9] the test system is HCT-116. As to the kind of experiment: Antitumor activity against human HCT116 cells xenografted in mouse assessed as reduction in tumor growth at 4 mg/kg, ip bid for 21 days administration starting from 10 days after tumor cell implantation measured every 2 or 4 days till the end of the treatment period relative to control. Type of assay: functional. To be noted: HCT-116, ip, read-out: TGI. In short, it runs like this: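 HCT116 xenografts in nude mice; intraperitoneal dosing on 21 consecutive days; tumour growth inhibition (TGI) versus untreated control, with body weight recorded. n = 6 mice per group; mean ± SEM; significance by Student's t test versus control.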

The target in assay [10] is Histone-lysine N-methyltransferase EHMT2 (Homo sapiens) (UniProt Q96KQ7). Kind of assay: Inhibition of N-terminal GST-tagged recombinant human G9a (785 to 1210 residues) expressed in Escherichia coli cells using biotinylated histone H3 peptide as substrate at 5 uM incubated for 90 mins in presence of 1 uM SAM by AlphaScreen assay relative to control.
Assay [11] has as its target Poly [ADP-ribose] polymerase tankyrase-1 (Homo sapiens) (UniProt O95271). As to the kind of experiment: Inhibition of TNKS1 (unknown origin) using biotin-NAD+, NAD+ and sIDNA as substrate at 5 uM incubated for 1 hr by ELISA relative to control.
For assay [12], the target named is Poly [ADP-ribose] polymerase tankyrase-2 (Homo sapiens) (UniProt Q9H2K2). As to the kind of experiment: Inhibition of TNKS2 (unknown origin) using biotin-NAD+, NAD+ and sIDNA as substrate at 5 uM incubated for 1 hr by ELISA relative to control.
The target of assay [13] is Poly [ADP-ribose] polymerase 1 (Homo sapiens) (UniProt P09874). As to the kind of experiment: Inhibition of PARP1 (unknown origin) using biotin-NAD+, NAD+ and sIDNA as substrate at 5 uM incubated for 1 hr by ELISA relative to control.
Assay [14] concerns the target Protein mono-ADP-ribosyltransferase PARP12 (Homo sapiens) (UniProt Q9H0J9). Kind of assay: Inhibition of PARP12 (unknown origin) using biotin-NAD+, NAD+ and sIDNA as substrate at 5 uM incubated for 1 hr by ELISA relative to control.
The target of assay [15] is Lysine-specific demethylase 6B (Homo sapiens) (UniProt O15054). As to the kind of experiment: Inhibition of JMJD3 (unknown origin) using biotinylated histone H3 peptide as substrate at 5 uM incubated for 60 mins by AlphaScreen assay relative to control.
Assay [16] concerns the target cAMP-dependent protein kinase catalytic subunit alpha (Homo sapiens) (UniProt P17612). Kind of assay: Inhibition of PKAC-alpha (unknown origin) using CREBtide as substrate at 5 uM incubated for 40 mins in presence of 10 uM ATP by kiase-Glo luminescence assay relative to control.
The target in assay [17] is PI3-kinase p110-alpha/p85-alpha (Homo sapiens) (UniProt P27986+P42336). As to the kind of experiment: Inhibition of PI3K p110alpha/p85alpha (unknown origin) using PI3K lipid as substrate at 5 uM incubated for 40 mins in presence of 2.5 uM ATP by kinase-Glo luminescence assay relative to control. Type of assay: protein-complex assay.
The species named for assay [18] is Homo sapiens. Kind of assay: Inhibition of PDE4A1A (unknown origin) using FAM-cAMP as substrate at 5 uM incubated for 1 hr by fluorescence polarization assay relative to control.
Assay [19] concerns the target T1, DNA topoisomerase 1 (Escherichia coli (strain K12)) (UniProt P06612).
T1 sequence (whole entry): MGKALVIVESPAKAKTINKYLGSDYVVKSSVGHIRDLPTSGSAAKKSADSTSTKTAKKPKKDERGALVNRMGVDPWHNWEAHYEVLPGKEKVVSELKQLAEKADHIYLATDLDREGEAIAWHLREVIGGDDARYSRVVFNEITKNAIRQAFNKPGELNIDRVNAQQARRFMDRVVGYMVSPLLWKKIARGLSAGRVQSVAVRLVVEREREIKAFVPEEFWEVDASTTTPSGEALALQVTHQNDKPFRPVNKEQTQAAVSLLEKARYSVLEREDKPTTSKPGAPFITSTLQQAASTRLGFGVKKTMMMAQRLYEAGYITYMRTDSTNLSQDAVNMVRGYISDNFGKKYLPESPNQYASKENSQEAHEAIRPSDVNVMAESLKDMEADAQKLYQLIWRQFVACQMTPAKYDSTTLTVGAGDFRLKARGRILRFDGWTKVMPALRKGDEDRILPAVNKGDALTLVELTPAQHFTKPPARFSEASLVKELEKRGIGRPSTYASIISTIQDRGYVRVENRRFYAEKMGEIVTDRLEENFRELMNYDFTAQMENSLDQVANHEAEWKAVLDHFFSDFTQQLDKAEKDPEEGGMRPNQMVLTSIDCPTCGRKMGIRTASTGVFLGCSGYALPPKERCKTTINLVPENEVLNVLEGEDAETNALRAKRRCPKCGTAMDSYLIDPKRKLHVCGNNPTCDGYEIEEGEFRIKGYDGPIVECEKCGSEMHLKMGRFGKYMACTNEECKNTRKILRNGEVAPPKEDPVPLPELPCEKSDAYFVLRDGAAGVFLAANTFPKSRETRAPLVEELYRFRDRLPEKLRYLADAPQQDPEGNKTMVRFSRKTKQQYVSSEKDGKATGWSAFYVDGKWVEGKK
As to the kind of experiment: Poison activity at Escherichia coli Top1 assessed as increase in […] band intensity at 12.5 to 100 uM using supercoiled pUC19 plasmid DNA as substrate incubated for 30 mins by agarose gel electrophoresis analysis. In short, it runs like this: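 Supercoiled pUC19 plasmid DNA was incubated with Top1 plus compound at 100, 50, 25 and 12.5 μM. Controls were DNA alone, DNA + Top1, and DNA + Top1 + CPT (100 μM). Products were resolved as gel lanes.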

Structures are written as SMILES. The source made the active and inactive calls. No cut-off for these calls is given here.

Sequence of Lysine-specific demethylase 6B (Homo sapiens) (O15054 whole entry): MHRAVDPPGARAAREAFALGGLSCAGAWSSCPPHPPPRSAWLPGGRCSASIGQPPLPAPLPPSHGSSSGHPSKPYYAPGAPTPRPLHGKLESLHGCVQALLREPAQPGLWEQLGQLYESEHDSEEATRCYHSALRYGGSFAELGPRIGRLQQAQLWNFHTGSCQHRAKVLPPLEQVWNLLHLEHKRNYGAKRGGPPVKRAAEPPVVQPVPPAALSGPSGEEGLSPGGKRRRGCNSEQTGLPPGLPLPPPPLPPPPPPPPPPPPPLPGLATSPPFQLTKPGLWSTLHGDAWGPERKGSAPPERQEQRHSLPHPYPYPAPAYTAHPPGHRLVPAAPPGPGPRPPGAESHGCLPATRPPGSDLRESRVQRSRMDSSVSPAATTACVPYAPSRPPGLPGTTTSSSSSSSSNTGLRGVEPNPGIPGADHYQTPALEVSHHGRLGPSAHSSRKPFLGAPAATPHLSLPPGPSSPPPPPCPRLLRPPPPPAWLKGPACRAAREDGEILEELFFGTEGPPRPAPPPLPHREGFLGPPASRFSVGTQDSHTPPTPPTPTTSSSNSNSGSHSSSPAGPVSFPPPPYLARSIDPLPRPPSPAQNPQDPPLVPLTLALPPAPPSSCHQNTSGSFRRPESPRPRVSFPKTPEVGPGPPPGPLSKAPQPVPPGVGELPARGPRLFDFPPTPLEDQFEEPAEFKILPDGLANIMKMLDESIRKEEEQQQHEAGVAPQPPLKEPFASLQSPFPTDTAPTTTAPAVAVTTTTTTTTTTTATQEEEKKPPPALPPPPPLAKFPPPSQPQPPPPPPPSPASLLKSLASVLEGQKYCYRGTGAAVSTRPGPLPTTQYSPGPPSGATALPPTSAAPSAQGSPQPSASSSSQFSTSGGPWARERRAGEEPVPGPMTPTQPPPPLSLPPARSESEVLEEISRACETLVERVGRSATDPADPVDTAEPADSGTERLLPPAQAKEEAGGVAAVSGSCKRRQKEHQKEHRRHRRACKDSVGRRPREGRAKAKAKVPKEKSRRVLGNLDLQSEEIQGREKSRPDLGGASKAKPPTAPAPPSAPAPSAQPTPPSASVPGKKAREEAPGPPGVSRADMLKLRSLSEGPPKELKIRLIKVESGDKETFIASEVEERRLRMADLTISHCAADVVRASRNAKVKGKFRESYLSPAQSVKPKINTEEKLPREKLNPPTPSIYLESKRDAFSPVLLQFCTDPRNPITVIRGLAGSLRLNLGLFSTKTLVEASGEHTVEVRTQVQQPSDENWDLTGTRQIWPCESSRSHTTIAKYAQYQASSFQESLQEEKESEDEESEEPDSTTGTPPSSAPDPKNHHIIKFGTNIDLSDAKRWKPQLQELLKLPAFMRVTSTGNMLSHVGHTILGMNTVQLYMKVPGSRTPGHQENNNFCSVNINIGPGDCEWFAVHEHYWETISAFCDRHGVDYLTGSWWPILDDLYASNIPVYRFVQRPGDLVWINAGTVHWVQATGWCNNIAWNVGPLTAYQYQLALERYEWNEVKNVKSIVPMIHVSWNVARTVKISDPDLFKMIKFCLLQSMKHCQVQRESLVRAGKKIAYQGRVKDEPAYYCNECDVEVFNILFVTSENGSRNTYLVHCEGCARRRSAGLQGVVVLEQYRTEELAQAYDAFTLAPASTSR
Sequence of Poly [ADP-ribose] polymerase 1 (Homo sapiens) (P09874 whole entry): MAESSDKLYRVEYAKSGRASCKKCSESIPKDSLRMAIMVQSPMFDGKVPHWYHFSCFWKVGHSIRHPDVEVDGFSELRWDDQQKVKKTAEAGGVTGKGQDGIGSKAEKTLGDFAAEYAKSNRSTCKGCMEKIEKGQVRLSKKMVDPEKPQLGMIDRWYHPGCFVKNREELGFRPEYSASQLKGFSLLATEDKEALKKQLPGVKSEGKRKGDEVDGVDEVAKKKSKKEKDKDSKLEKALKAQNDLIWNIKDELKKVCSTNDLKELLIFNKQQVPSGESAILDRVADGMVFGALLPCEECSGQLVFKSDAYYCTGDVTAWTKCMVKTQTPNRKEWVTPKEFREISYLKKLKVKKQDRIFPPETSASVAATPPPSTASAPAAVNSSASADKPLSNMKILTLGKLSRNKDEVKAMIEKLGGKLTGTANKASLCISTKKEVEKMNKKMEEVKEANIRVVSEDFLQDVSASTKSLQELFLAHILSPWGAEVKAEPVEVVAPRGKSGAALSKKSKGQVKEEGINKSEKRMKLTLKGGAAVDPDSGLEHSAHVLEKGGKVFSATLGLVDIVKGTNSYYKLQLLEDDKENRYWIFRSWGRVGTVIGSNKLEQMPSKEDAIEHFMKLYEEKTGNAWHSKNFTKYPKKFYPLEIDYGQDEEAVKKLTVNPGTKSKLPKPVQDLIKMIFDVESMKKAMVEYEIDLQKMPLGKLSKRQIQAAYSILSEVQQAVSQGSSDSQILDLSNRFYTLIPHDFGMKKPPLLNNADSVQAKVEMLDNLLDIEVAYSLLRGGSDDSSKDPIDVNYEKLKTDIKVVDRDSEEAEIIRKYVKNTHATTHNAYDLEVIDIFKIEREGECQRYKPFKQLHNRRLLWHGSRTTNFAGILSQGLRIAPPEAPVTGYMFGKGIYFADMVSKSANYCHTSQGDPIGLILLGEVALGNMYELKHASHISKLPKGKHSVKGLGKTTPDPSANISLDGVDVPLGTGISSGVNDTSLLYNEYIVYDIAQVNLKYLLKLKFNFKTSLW
Sequence of Poly [ADP-ribose] polymerase tankyrase-1 (Homo sapiens) (O95271 whole entry): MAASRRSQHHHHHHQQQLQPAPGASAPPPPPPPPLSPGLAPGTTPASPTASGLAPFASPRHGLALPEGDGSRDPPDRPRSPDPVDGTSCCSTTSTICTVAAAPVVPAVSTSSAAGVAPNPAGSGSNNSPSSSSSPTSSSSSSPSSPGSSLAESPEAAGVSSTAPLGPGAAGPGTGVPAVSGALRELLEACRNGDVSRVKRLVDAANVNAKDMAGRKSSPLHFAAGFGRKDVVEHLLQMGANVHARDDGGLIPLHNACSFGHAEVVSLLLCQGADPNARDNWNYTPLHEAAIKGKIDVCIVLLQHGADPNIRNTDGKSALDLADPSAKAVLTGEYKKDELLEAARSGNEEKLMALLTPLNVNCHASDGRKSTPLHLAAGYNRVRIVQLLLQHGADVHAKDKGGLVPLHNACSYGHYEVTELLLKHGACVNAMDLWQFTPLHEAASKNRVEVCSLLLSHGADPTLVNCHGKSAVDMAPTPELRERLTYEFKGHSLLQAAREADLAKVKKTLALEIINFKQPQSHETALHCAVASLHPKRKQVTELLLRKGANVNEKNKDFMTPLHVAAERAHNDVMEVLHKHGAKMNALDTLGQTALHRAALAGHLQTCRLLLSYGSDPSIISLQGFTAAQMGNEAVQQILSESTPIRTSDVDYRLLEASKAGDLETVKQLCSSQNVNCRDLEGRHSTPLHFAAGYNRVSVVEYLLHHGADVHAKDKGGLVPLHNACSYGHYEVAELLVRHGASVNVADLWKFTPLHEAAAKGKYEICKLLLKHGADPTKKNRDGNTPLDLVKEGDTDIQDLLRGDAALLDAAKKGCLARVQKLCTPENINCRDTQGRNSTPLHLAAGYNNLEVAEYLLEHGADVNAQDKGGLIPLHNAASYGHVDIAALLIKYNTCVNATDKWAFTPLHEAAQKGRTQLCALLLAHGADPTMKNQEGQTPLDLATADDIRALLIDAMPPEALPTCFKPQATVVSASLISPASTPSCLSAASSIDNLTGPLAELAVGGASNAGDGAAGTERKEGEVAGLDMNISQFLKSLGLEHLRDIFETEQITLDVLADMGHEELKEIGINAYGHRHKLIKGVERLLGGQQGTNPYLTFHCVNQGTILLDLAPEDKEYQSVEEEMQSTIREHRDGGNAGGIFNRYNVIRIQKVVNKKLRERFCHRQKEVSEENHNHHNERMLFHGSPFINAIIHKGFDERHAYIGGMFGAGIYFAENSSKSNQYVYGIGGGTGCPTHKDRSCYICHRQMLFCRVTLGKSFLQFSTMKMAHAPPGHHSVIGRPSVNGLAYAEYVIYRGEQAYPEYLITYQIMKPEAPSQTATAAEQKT
Sequence of Tubulin (Sus scrofa) (P02550 whole entry, looked up): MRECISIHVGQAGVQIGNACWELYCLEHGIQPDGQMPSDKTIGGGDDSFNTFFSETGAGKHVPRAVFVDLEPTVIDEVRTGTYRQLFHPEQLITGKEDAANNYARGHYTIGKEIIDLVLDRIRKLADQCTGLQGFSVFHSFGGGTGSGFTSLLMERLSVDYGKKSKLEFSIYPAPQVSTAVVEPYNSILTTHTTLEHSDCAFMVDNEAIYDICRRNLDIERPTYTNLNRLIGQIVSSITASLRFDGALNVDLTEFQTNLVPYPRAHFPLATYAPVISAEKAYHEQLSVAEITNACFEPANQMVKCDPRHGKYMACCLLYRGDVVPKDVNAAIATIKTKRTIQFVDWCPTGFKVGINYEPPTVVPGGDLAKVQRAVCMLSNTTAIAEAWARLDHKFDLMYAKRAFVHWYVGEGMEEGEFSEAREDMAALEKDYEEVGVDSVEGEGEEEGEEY
Sequence of Tubulin (Sus scrofa) (P02554 whole entry, looked up): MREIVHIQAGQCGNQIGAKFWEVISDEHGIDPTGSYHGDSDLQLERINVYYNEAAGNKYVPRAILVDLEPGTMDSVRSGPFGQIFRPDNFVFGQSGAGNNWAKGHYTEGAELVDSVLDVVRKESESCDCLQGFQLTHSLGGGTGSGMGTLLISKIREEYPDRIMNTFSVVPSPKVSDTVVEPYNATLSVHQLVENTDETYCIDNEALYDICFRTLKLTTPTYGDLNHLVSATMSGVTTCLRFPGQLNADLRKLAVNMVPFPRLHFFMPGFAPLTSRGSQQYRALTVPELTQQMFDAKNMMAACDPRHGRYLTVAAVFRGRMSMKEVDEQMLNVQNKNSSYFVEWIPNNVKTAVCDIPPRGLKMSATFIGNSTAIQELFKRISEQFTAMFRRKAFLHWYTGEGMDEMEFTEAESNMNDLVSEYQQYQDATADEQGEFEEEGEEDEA

Turning to `COc1ccc2c(c1)cc1n2CCN2C(=O)c3cc(F)ccc3N(C)C12` (centres undefined), the half-maximal inhibitory concentration (IC50) in assay [1] is less than 3 nM; in [2], 100 nM; in assay [4] it was 26300 nM. The inhibition entry in [3] is “Dose-dependent effect”; in assay [10], less than 20%; in assay [11], less than 20%; in assay [12] it was less than 20%; in assay [13], less than 20%; in assay [14] it was less than 20%. In addition, the inhibition in assay [15], in assay [16], in assay [17] and in assay [18] was less than 20% each time. In addition, the Activity in assay [5] was determined as 32.52%; in assay [6] it was 43.01%; in assay [7], 1.02%; in assay [8], 14.85%. Besides, the inhibition in vivo at 4 mg/kg in assay [9] came out at 37%. In addition, in assay [19], the result was Active.
